In data set [1] the test system is Mycobacterium tuberculosis. Kind of data set: fT>MIC for >= 1 log reduction in CFU count in Mycobacterium tuberculosis H37Rv in using simulated dose of at 200 mg assessed as time during compound concentration exceeds MIC of 0.25000 ug/ml assuming 15% unbound compound concentration by one compartment human pharmacokinetic model. The format is functional. The method in brief:
(§1)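 A one-compartment PK model was fitted to human data to get median parameters. It simulated steady-state total and free concentrations for 100, 200 or 400 mg once daily, assuming 5, 7, 10 or 15% unbound drug. Free T>MIC was computed against MICs of 0.03125–0.25 µg/ml and compared with the mouse-derived T>MIC target for 1-log10 kill.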

Data set [2] deals with Mycobacterium tuberculosis. Kind of data set: Antitubercular activity against Mycobacterium tuberculosis H37Rv assessed as reduction in CFU count by agar proportion method. Type of data set: functional. The method in brief:
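Agar proportion method on 7H11 agar with 10% OADC containing 2-fold drug dilutions (0.007–2.0 µg/ml). Plates inoculated with serial 100-fold dilutions of log-phase H37Rv broth culture (~10^8 CFU/ml). Drug-free and isoniazid plates as controls. CFU counted after 21 days at 37°C, 5% CO2. MIC is the lowest concentration giving <1% of drug-free CFU.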

The test system of data set [3] is Mycobacterium tuberculosis. As to the kind of experiment: fT>MIC for >= 1 log reduction in CFU count in Mycobacterium tuberculosis H37Rv in using simulated dose of at 400 mg assessed as time during compound concentration exceeds MIC of 0.06250 ug/ml assuming 5% unbound compound concentration by one compartment human pharmacokinetic model. Type of data set: functional. The gist of the method:
(§2)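 Human steady-state simulation: one-compartment PK model fitted to patient data, chosen by AIC. Median PK parameters used to simulate total and free concentrations, assuming 5, 7, 10 or 15% unbound, for 100, 200 and 400 mg once daily. Free levels compared with MICs of 0.03125 to 0.25 µg/ml to give %T>MIC; T>MIC is the cumulative percentage of the dosing interval above MIC.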

Data set [4] concerns Mycobacterium tuberculosis. Kind of data set: fT>MIC for >= 1 log reduction in CFU count in Mycobacterium tuberculosis H37Rv in using simulated dose of at 200 mg assessed as time during compound concentration exceeds MIC of 0.12500 ug/ml assuming 7% unbound compound concentration by one compartment human pharmacokinetic model. Type of data set: functional. The method in brief:
as §1

Data set [5] deals with Mycobacterium tuberculosis. As to the kind of experiment: fT>MIC for >= 1 log reduction in CFU count in Mycobacterium tuberculosis H37Rv in using simulated dose of at 100 mg assessed as time during compound concentration exceeds MIC of 0.25000 ug/ml assuming 7% unbound compound concentration by one compartment human pharmacokinetic model. The format is functional. The method in brief: as §1

The test system of data set [6] is Mycobacterium tuberculosis. Kind of data set: fT>MIC for >= 1 log reduction in CFU count in Mycobacterium tuberculosis H37Rv in using simulated dose of at 200 mg assessed as time during compound concentration exceeds MIC of 0.12500 ug/ml assuming 10% unbound compound concentration by one compartment human pharmacokinetic model. The format is functional. The gist of the method: as §1

Data set [7] relates to Mycobacterium tuberculosis. As to the kind of experiment: fT>MIC for >= 1 log reduction in CFU count in Mycobacterium tuberculosis H37Rv in using simulated dose of at 100 mg assessed as time during compound concentration exceeds MIC of 0.12500 ug/ml assuming 15% unbound compound concentration by one compartment human pharmacokinetic model. Type of data set: functional. The method in brief: as §1

Data set [8] relates to Mycobacterium tuberculosis. As to the kind of experiment: fT>MIC for >= 1 log reduction in CFU count in Mycobacterium tuberculosis H37Rv in using simulated dose of at 100 mg assessed as time during compound concentration exceeds MIC of 0.03125 ug/ml assuming 10% unbound compound concentration by one compartment human pharmacokinetic model. Type of data set: functional. The method in brief:
as §1

Data set [9] deals with Mycobacterium tuberculosis. Kind of data set: fT>MIC for >= 1 log reduction in CFU count in Mycobacterium tuberculosis H37Rv in using simulated dose of at 400 mg assessed as time during compound concentration exceeds MIC of 0.12500 ug/ml assuming 10% unbound compound concentration by one compartment human pharmacokinetic model. The format is functional. The gist of the method: as §2

For data set [10], the system named is Mycobacterium tuberculosis. As to the kind of experiment: fT>MIC for >= 1 log reduction in CFU count in Mycobacterium tuberculosis H37Rv in using simulated dose of at 200 mg assessed as time during compound concentration exceeds MIC of 0.03125 ug/ml assuming 7% unbound compound concentration by one compartment human pharmacokinetic model. Type of data set: functional. The method in brief: as §1

Data set [11] concerns Mycobacterium tuberculosis. Kind of data set: fT>MIC for >= 1 log reduction in CFU count in Mycobacterium tuberculosis H37Rv in using simulated dose of at 400 mg assessed as time during compound concentration exceeds MIC of 0.25000 ug/ml assuming 10% unbound compound concentration by one compartment human pharmacokinetic model. The format is functional. The method in brief: as §2

The subject of data set [12] is Mycobacterium tuberculosis. Kind of data set: fT>MIC for >= 1 log reduction in CFU count in Mycobacterium tuberculosis H37Rv in using simulated dose of at 400 mg assessed as time during compound concentration exceeds MIC of 0.06250 ug/ml assuming 10% unbound compound concentration by one compartment human pharmacokinetic model. The format is functional. The gist of the method: as §1

The test system of data set [13] is Mycobacterium tuberculosis. As to the kind of experiment: fT>MIC for >= 1 log reduction in CFU count in Mycobacterium tuberculosis H37Rv in using simulated dose of at 200 mg assessed as time during compound concentration exceeds MIC of 0.06250 ug/ml assuming 10% unbound compound concentration by one compartment human pharmacokinetic model. The format is functional. The method in brief: as §1

Data set [14] concerns Mycobacterium tuberculosis. As to the kind of experiment: fT>MIC for >= 1 log reduction in CFU count in Mycobacterium tuberculosis H37Rv in using simulated dose of at 100 mg assessed as time during compound concentration exceeds MIC of 0.03125 ug/ml assuming 5% unbound compound concentration by one compartment human pharmacokinetic model. Type of data set: functional. The gist of the method:
as §1

The subject of data set [15] is Mycobacterium tuberculosis. As to the kind of experiment: fT>MIC for >= 1 log reduction in CFU count in Mycobacterium tuberculosis H37Rv in using simulated dose of at 400 mg assessed as time during compound concentration exceeds MIC of 0.03125 ug/ml assuming 7% unbound compound concentration by one compartment human pharmacokinetic model. The format is functional. The method in brief:
as §1

Data set [16] relates to Mycobacterium tuberculosis. As to the kind of experiment: Antitubercular activity against Mycobacterium tuberculosis H37Rv infected in BALB/c mouse at 12.5 mg/kg, po for 5 days relative to control. Type of data set: functional, organism-based. The arrangement: dose 12.5 mg/kg.
Data set [17] concerns Mycobacterium tuberculosis. As to the kind of experiment: fT>MIC for >= 1 log reduction in CFU count in Mycobacterium tuberculosis H37Rv in using simulated dose of at 100 mg assessed as time during compound concentration exceeds MIC of 0.25000 ug/ml assuming 5% unbound compound concentration by one compartment human pharmacokinetic model. Type of data set: functional. The gist of the method:
as §1

Data set [18] in a line: Elimination half life in BALB/c mouse up to 1456 mg/kg, po administered as single dose. Type of data set: ADME, organism-based. More on the design: route oral. Particulars: in vivo, read-out: beta t1/2 (converted). The method in brief: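 Uninfected 6-week female BALB/c mice received single oral gavage doses of 3–1,458 mg/kg as a cyclodextrin-micelle suspension. Three mice per time point were bled by cardiac puncture under isoflurane at 0.5–120 h. Serum levels were measured by validated HPLC-UV (standards 0.20–50 µg/ml).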

Data set [19] relates to Mycobacterium tuberculosis. Kind of data set: fT>MIC for >= 1 log reduction in CFU count in Mycobacterium tuberculosis H37Rv in using simulated dose of at 100 mg assessed as time during compound concentration exceeds MIC of 0.03125 ug/ml assuming 7% unbound compound concentration by one compartment human pharmacokinetic model. The format is functional. The gist of the method:
as §1

The subject of data set [20] is Mycobacterium tuberculosis. Kind of data set: fT>MIC for >= 1 log reduction in CFU count in Mycobacterium tuberculosis H37Rv in using simulated dose of at 100 mg assessed as time during compound concentration exceeds MIC of 0.06250 ug/ml assuming 7% unbound compound concentration by one compartment human pharmacokinetic model. Type of data set: functional. The method in brief:
as §1

SMILES strings stand for the structures. ≈ marks a conversion by molar mass, not a printed value. Calls of active or inactive are those of the source. The rule behind the calls is not given here.

As to `O=[N+]([O-])c1cn2c(n1)OC[C@@H](OCc1ccc(OC(F)(F)F)cc1)C2` [PRETOMANID], the “fT>MIC” value in data set [1] is 6%; in [3], 100%; in data set [4], 4%; in data set [5] it was 0%; in [6], 46%; in data set [7], 6%. Further, the “fT>MIC” value in data set [8] was 100%; in [9], 100%; in data set [10], 100%; in [11], 46%; in data set [12], 100%; in [13], 100%. The “fT>MIC” value in data set [14] is 46%; in data set [15], 100%; in data set [17], 0%; in data set [19] it was 67%; in [20], 0%. Besides, in [2], the MIC came to 0.06 µg/mL (≈ 0.167 µM). For the same compound, in data set [16], the result was Active. Besides, the half-life in data set [18] is 4 h.

The MIC is the lowest concentration that inhibits growth of the organism.

Source of the values: ChEMBL document CHEMBL1687823, “PA-824 exhibits time-dependent activity in a murine model of tuberculosis” (Antimicrob Agents Chemother, 2011).
